# From ChEMBL document CHEMBL4190396, “Discovery of Novel Small-Molecule Inhibitors of NF-κB Signaling with Antiinflammatory and Anticancer Properties” (J Med Chem, 2018)
# Activity calls are given as the source filed them. No cut-off for these calls is given here.
# Target: T1, Toll-like receptor 7 (Homo sapiens) (UniProt Q9NYK1)
# T1 sequence (whole entry): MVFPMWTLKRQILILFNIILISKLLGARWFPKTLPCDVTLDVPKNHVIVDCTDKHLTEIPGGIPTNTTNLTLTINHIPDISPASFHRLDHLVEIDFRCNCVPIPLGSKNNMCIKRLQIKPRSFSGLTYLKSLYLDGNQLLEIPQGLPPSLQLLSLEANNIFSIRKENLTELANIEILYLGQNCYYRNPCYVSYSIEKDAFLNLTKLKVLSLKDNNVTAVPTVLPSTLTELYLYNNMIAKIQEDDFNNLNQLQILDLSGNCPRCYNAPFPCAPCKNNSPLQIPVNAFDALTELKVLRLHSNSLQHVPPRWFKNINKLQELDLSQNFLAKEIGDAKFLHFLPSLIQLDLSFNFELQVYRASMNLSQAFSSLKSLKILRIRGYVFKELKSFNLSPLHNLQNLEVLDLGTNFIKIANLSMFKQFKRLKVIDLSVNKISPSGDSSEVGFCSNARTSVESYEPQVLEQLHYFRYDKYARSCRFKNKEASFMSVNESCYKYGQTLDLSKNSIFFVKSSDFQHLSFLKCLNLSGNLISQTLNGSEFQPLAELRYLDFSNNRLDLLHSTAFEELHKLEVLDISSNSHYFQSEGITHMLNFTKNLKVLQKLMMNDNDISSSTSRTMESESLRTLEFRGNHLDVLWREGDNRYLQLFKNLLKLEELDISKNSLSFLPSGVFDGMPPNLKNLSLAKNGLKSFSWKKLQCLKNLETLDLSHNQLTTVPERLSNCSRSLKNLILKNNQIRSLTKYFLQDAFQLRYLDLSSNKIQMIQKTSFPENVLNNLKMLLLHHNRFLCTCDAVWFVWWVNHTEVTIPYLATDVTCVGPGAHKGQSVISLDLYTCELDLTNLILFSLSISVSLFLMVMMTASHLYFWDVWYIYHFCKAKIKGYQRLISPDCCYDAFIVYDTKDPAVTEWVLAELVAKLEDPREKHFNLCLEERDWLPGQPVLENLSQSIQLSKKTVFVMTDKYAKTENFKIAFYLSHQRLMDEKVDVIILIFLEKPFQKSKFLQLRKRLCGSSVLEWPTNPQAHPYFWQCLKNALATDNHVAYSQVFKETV
# Experiment: Inhibition of human TLR7 expressed in HEK293 cells assessed as decrease in R848-induced NF-kappaB activation-mediated SEAP production at 40 uM after 24 hrs by Quanti-blue-based assay relative to control
# Type: cell-based
# Summary of the method: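 Screening mode: HEK hTLR7 cells, 20,000/well in duplicate, stimulated with R848 1 µg/mL, library compounds at 40 µM; triptolide 40 nM positive control, 0.4% DMSO negative control; SEAP read by QUANTI-Blue.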
row,inhibition [%],Compound
1,83.1,Nc1cccnc1C(=O)NNC(=O)c1cccc(C(F)(F)F)c1
2,97.4,O=C(NNC(=O)c1ncccc1O)c1ccc(C(F)(F)F)cc1
3,29,O=C(NNC(=O)c1cnccn1)c1cccc(C(F)(F)F)c1
4,36.2,Nc1nccnc1C(=O)NNC(=O)c1ccc(Br)cc1
5,28,Nc1nccnc1C(=O)NNC(=O)c1c(Cl)cccc1Cl
6,19,O=C(NNC(=O)c1nccnc1Cl)c1cccc(C(F)(F)F)c1
7,85.4,O=C(NNC(=O)c1ccccn1)c1ccc(C(F)(F)F)cc1
8,26,Cc1nc(C(=O)NNC(=O)c2cccc(OC(F)(F)F)c2)cs1
9,79,Nc1nccnc1C(=O)NNC(=O)c1ccc(C(F)(F)F)cc1
10,17.7,Nc1nccnc1C(=O)NNC(=O)c1ccc(O)cc1
11,21,CCCC1Nc2nccnc2C(=O)N1NC(=O)c1cccc(C(F)(F)F)c1 (configuration not stated)
12,68,Nc1nccnc1C(=O)NNC(=O)c1cccc(C(F)(F)F)c1
13,42,Nc1nccnc1C(=O)NNC(=O)c1ccc(Cl)cc1
14,12,Nc1nccnc1C(=O)NNC(=O)c1cccnc1
15,17,CCCCCCNC(=O)c1ccc(C(=O)NNC(=O)c2nccnc2N)cc1
16,23,Nc1nccnc1C(=O)NNC(=O)c1ccccc1C(F)(F)F
17,21,Nc1ncc(Cl)nc1C(=O)NNC(=O)c1cccc(C(F)(F)F)c1
18,18,COC(=O)c1ccc(C(=O)NNC(=O)c2nccnc2N)cc1
19,96.5,O=C(NNC(=O)c1ncccc1O)c1ccc(OC(F)(F)F)cc1
20,96,O=C(NNC(=O)c1ncccc1O)c1cccc(C(F)(F)F)c1
21,31,Cc1nc(C(=O)NNC(=O)c2cccc(C(F)(F)F)c2)cs1
22,18.2,Nc1ncc(Br)nc1C(=O)NNC(=O)c1cccc(C(F)(F)F)c1
23,20.4,COc1ccc(C(=O)NNC(=O)c2nccnc2N)cc1
24,26,Nc1nccnc1C(=O)NNC(=O)c1ccc(F)cc1F
25,88,O=C(NNC(=O)c1ccccn1)c1cccc(C(F)(F)F)c1
26,72,Nc1nccnc1C(=O)NNC(=O)c1ccc(OC(F)(F)F)cc1
27,22,Nc1ncccc1C(=O)NNC(=O)c1cccc(C(F)(F)F)c1

# Further lines, the compound ahead of its results:
row,Compound,inhibition [%]
1,O=C(NNC(=O)c1nccs1)c1ccc(Cl)cc1,24
2,CC(C)c1cc(C(=O)NNC(=O)c2ccc(Cl)cc2)[nH]n1,11
3,O=C(NNC(=O)c1cc2ccccc2[nH]1)c1ccc(Cl)cc1,13
4,Cc1nc(C(=O)NNC(=O)c2cccnc2)cs1,21
5,CC(C)c1nc(C(=O)NNC(=O)c2ccccn2)cs1,94.2
6,O=C(NNC(=O)c1ccccn1)c1ccc(OC(F)(F)F)cc1,79.8
7,O=C(NNC(=O)c1ncccc1O)c1ccc(Br)cc1,96.2
8,Nc1nccnc1C(=O)NNC(=O)c1ccc([N+](=O)[O-])cc1Cl,23
9,O=C(NNC(=O)c1csc(-c2ccncc2)n1)c1ccccn1,33
10,COC(=O)c1cccc(C(=O)NNC(=O)c2csc(C)n2)c1,9
11,Cc1nc(C(=O)NNC(=O)c2ccccc2Cl)cs1,6
12,O=C(NNC(=O)c1ccccn1)c1ccc(Cl)cc1,76
13,Cc1nc(C(=O)NNC(=O)c2ccccn2)cs1,73
14,Cc1nc(C(=O)NNC(=O)c2cccc(Br)c2)cs1,30.6
15,Cc1nc(C(=O)NNC(=O)c2ccncc2)cs1,19.5
16,Cc1nc(C(=O)NNC(=O)c2cccc(C#N)c2)cs1,6.4
17,COc1cccc(C(=O)NNC(=O)c2csc(C)n2)c1,24
18,Cc1ccc2c(Cl)c(C(=O)NNC(=O)c3ccc(Cl)cc3)sc2c1,16.7
19,Cc1nc(C(=O)NNC(=O)c2cccc(O)c2)cs1,18
20,Cc1nc(C(=O)NNC(=O)c2cccc(F)c2)cs1,21.1
21,Cc1nc(C(=O)NNC(=O)c2cccc(Cl)c2)cs1,40
22,O=C(NNC(=O)c1ccccn1)c1ccc(Br)cc1,82.3
23,Cc1nc(C(=O)NNC(=O)c2ccc(Cl)cc2)cs1,51
24,O=C(NNC(=O)c1csc(-c2ccccc2)n1)c1ccccn1,98.8
25,N#Cc1ccc(C(=O)NNC(=O)c2nccnc2N)cc1,15
26,O=C(NNC(=O)c1csc(-c2cccnc2)n1)c1ccccn1,86
27,O=C(NNC(=O)c1ncccc1O)c1ccc(Cl)cc1,81
28,Cc1nc(C(=O)NNC(=O)c2cc(Cl)cc(Cl)c2)cs1,24
29,Cc1ncc(C(=O)NNC(=O)c2ccc(Cl)cc2)s1,17

# Target: T1, Toll-like receptor 7 (Homo sapiens)
# Experiment: Inhibition of human TLR7 expressed in HEK293 cells assessed as decrease in R848-induced NF-kappaB activation-mediated SEAP production at 5 uM after 24 hrs by Quanti-blue-based assay relative to control
# Type: cell-based
row,inhibition [%],Compound
1,96.1,O=C(NNC(=O)c1csc(-c2ccc(C(F)(F)F)cc2)n1)c1ccccn1
2,96.7,O=C(NNC(=O)c1csc(-c2cccc(C(F)(F)F)c2)n1)c1ccccn1

# More lines, now with the values behind:
row,Compound,inhibition [%]
1,CCc1ccc(-c2nc(C(=O)NNC(=O)c3ccccn3)cs2)cc1,91.9
2,O=C(NNC(=O)c1csc(-c2cc(Cl)cc(Cl)c2)n1)c1ccccn1,99.1
3,O=C(NNC(=O)c1csc(-c2cccc(Cl)c2)n1)c1ccccn1,93.7
4,Cc1ccc(-c2nc(C(=O)NNC(=O)c3ccccn3)cs2)cc1,88.2
5,COc1ccc(-c2nc(C(=O)NNC(=O)c3ccccn3)cs2)cc1,80.3
6,COc1ccc(-c2nc(C(=O)NNC(=O)c3ccccn3)cs2)cc1OC,66
7,O=C(NNC(=O)c1csc(-c2ccc(Cl)cc2)n1)c1ccccn1,91
8,O=C(NNC(=O)c1csc(-c2cccc(F)c2)n1)c1ccccn1,79
9,O=C(NNC(=O)c1csc(-c2ccc(F)cc2)n1)c1ccccn1,65
10,O=C(NNC(=O)c1csc(-c2cccc(Cl)c2Cl)n1)c1ccccn1,99.9
11,O=C(NNC(=O)c1csc(-c2cccc(Br)c2)n1)c1ccccn1,97.6
12,CN(C)c1ccc(-c2nc(C(=O)NNC(=O)c3ccccn3)cs2)cc1,93.1

# Target: T1, Toll-like receptor 7 (Homo sapiens)
# Experiment: Inhibition of human TLR7 expressed in HEK293 cells assessed as decrease in R848-induced NF-kappaB activation-mediated SEAP production at 30 uM after 24 hrs by Quanti-blue-based assay relative to control
# Type: cell-based
row,inhibition,Compound
1,Active,Nc1nccnc1C(=O)NNC(=O)c1cccc(C(F)(F)F)c1
2,Active,Cc1nc(C(=O)NNC(=O)c2ccc(Cl)cc2)cs1
